Test results published in ChEMBL document CHEMBL1123529, “Analogues of substance P. Peptides containing D-amino acid residues in various positions of substance P and displaying agonist or receptor selective antagonist effects” (1986).
Several values for one entry are separate records, joined by “and”; a condition that tells them apart may be missing. Equal values may be shown once. Where a SMILES comes first, the peptide text is derived from it. [ ]: non-standard residue; d: D form. The star is where a group is joined. Cbz = O=C(OCc1ccccc1)*

How the values were obtained:
[1] = biological target: Metabotropic glutamate receptor 3 (Rattus norvegicus) (UniProt P31422); assay: Antagonistic activity against Glutamate receptor in rat spinal cord at concentration of 25 uM.; format: functional, tissue-based
In short: (§1)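 Neonatal hemisectioned spinal cord from Wistar rats (Alderley Park strain, 2-7 days old), anaesthetised with intraperitoneal urethane (25% w/v, […]) and then decapitated. Cord superfused with oxygenated medium at 1 mL/min. Agonist (SP, SP(6-11), glutamate or carbachol) applied as 2-mL doses in the superfusate. Antagonist superfused for at least 15 min before agonists were retested. Read-out: % change in ventral root–cord DC potential response amplitude.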

[2] = biological target: Substance-P receptor (Rattus norvegicus) (UniProt P14600); assay: Antagonistic activity against Substance P receptor in rat spinal cord at concentration of 25 uM.
[3] = biological target: Substance-P receptor (Cavia porcellus) (UniProt P30547); assay: Evaluated in vitro for percent agonist activity in guinea pig ileum (substance P receptor); format: functional, tissue-based
[4] = biological target: Substance-P receptor (Rattus norvegicus) (UniProt P14600); assay: Antagonistic activity against Substance P(6-11) receptor in rat spinal cord at concentration of 25 uM.
[5] = biological target: Substance-P receptor (Cavia porcellus) (UniProt P30547); assay: Antagonistic activity against Substance P(6-11) receptor in guinea pig ileum at concentration of 5 uM.; format: functional, tissue-based
In short: (§2)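 Distal ileum from Dunkin-Hartley guinea pigs (300-350 g, both sexes) in a Krebs organ bath at 37 °C, gassed with 95% O2/5% CO2. Agonist (SP or SP(6-11)) dose-response curves run on a 3-min cycle with 1-min contact, with and without antagonist. Dose ratio = agonist EC50 with antagonist / EC50 alone. At least two preparations per compound; ratios below 2 taken as insignificant.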

[6] = biological target: Metabotropic glutamate receptor 3 (Rattus norvegicus) (UniProt P31422); assay: Antagonistic activity against Glutamate receptor in rat spinal cord at concentration of 50 uM.; format: functional, tissue-based; in short: as §1
[7] = biological target: Substance-P receptor (Rattus norvegicus) (UniProt P14600); assay: Antagonistic activity against Substance P(6-11) receptor in rat spinal cord at concentration of 50 uM.
[8] = biological target: Substance-P receptor (Rattus norvegicus) (UniProt P14600); assay: Antagonistic activity against Substance P(6-11) receptor in rat spinal cord at concentration of 5 uM.
[9] = biological target: Metabotropic glutamate receptor 3 (Rattus norvegicus) (UniProt P31422); assay: Antagonistic activity against Glutamate receptor in spinal rat cord at concentration of 25 uM.; format: functional; in short: as §1
[10] = biological target: Metabotropic glutamate receptor 3 (Rattus norvegicus) (UniProt P31422); assay: Antagonistic activity against Glutamate receptor in spinal rat cord at concentration of 5 uM.; format: functional; in short: as §1
[11] = biological target: Substance-P receptor (Rattus norvegicus) (UniProt P14600); assay: Antagonistic activity against Substance P receptor in rat spinal cord at concentration of 5 uM.
[12] = biological target: Substance-P receptor (Rattus norvegicus) (UniProt P14600); assay: Antagonistic activity against Substance P receptor in rat spinal cord at concentration of 50 uM.
[13] = biological target: Substance-P receptor (Cavia porcellus) (UniProt P30547); assay: Antagonistic activity against Substance P(6-11) receptor in guinea pig ileum at concentration of 50 uM.; format: functional, tissue-based; in short: as §2
[14] = biological target: Substance-P receptor (Cavia porcellus) (UniProt P30547); assay: Antagonistic activity against Substance P receptor in guinea pig ileum at concentration of 50 uM.; format: functional, tissue-based; in short: as §2
[15] = biological target: Substance-P receptor (Cavia porcellus) (UniProt P30547); assay: Antagonistic activity against Substance P(6-11) receptor in guinea pig ileum at concentration of 10 uM.; format: functional, tissue-based; in short: as §2
[16] = biological target: Substance-P receptor (Cavia porcellus) (UniProt P30547); assay: Antagonistic activity against Substance P(6-11) receptor in guinea pig ileum at concentration of 1 uM.; format: functional, tissue-based; in short: as §2
[17] = biological target: Substance-P receptor (Cavia porcellus) (UniProt P30547); assay: Antagonistic activity against Substance P in guinea pig ileum at concentration of 10 uM.; format: functional, tissue-based; in short: as §2
[18] = biological target: Substance-P receptor (Cavia porcellus) (UniProt P30547); assay: Antagonistic activity against Substance P in guinea pig ileum at concentration of 1 uM.; format: functional, tissue-based; in short: as §2
[19] = biological target: Metabotropic glutamate receptor 3 (Rattus norvegicus) (UniProt P31422); assay: Antagonistic activity against Glutamate receptor in rat spinal cord at concentration of 10 uM.; format: functional, tissue-based
In short: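 Cord superfused with oxygenated medium at 1 mL/min. Agonist (SP, SP(6-11), glutamate or carbachol) applied as 2-mL doses in the superfusate. Antagonist superfused for at least 15 min before agonists were retested. Read-out: % change in ventral root–cord DC potential response amplitude.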

[20] = biological target: Substance-P receptor (Rattus norvegicus) (UniProt P14600); assay: Antagonistic activity against Substance P(6-11) receptor in rat spinal cord at concentration of 10 uM.
[21] = biological target: Substance-P receptor (Cavia porcellus) (UniProt P30547); assay: Antagonistic activity against Substance P receptor in guinea pig ileum at concentration of 6.4 uM.; format: functional, tissue-based; in short: as §2
[22] = biological target: Substance-P receptor (Cavia porcellus) (UniProt P30547); assay: Antagonistic activity against Substance P receptor in guinea pig ileum at concentration of 47 uM.; format: functional, tissue-based; in short: as §2
[23] = biological target: Substance-P receptor (Cavia porcellus) (UniProt P30547); assay: Antagonistic activity against Substance P(6-11) receptor in guinea pig ileum at concentration of 47 uM.; format: functional, tissue-based; in short: as §2
[24] = biological target: Substance-P receptor (Cavia porcellus) (UniProt P30547); assay: Antagonistic activity against Substance P(6-11) receptor in guinea pig ileum at concentration of 6.4 uM.; format: functional, tissue-based; in short: as §2

Sequence of Substance-P receptor (Rattus norvegicus) (P14600 whole entry, looked up): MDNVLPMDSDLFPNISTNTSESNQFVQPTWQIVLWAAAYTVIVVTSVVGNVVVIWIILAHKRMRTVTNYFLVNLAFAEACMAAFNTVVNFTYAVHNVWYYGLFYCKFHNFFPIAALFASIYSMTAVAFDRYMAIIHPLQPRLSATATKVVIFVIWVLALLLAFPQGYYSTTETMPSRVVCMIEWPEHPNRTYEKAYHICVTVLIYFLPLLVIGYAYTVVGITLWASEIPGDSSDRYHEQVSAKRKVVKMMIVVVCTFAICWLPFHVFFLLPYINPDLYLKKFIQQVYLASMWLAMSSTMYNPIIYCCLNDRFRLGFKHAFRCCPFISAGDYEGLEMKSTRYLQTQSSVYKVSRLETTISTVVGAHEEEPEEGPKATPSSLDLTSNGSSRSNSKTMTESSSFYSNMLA
Sequence of Metabotropic glutamate receptor 3 (Rattus norvegicus) (P31422 23-879 limits assumed): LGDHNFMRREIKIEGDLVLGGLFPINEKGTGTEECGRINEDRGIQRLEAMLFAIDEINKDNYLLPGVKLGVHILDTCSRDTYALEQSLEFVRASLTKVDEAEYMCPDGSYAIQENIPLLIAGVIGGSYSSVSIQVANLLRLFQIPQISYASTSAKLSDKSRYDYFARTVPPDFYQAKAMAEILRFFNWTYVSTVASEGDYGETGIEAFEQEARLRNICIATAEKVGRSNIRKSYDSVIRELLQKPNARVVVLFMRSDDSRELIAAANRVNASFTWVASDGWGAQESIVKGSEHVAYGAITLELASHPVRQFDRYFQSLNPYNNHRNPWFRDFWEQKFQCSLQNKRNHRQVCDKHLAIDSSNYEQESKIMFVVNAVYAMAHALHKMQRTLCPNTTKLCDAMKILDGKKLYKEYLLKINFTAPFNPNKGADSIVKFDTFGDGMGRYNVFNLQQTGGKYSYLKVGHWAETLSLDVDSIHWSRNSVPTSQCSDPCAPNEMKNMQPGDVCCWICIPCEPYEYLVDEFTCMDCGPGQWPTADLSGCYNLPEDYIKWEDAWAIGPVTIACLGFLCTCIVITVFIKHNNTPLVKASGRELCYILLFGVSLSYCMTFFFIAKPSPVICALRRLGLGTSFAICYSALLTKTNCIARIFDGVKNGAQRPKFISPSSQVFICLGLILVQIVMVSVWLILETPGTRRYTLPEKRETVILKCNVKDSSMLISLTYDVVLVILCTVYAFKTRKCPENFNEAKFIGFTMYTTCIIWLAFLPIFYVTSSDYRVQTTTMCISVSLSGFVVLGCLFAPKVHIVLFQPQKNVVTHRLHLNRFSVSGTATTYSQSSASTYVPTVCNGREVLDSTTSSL
Sequence of Substance-P receptor (Cavia porcellus) (P30547 whole entry): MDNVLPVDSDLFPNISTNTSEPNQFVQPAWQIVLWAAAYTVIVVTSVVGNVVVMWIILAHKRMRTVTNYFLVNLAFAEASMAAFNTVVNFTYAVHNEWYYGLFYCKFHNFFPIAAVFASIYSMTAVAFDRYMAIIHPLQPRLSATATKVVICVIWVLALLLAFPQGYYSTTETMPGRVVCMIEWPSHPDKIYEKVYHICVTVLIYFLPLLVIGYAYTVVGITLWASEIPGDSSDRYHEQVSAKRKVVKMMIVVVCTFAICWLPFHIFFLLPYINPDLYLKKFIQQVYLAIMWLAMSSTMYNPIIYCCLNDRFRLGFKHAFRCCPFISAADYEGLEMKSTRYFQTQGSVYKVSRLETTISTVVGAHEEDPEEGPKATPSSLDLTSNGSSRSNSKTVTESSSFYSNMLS

SMILES | Change in amplitude response [1] [%] | Change in amplitude response [2] [%] | SP [3] [%] | Change in amplitude response [4] [%] | Change in amplitude response [6] [%] | Change in amplitude response [7] [%] | Change in amplitude response [8] [%] | Change in amplitude response [12] | Activity [15] [dose ratio] | further results
CSCC[C@@H](NC(=O)[C@H](CC(C)C)NC(=O)[C@@H](Cc1c[nH]c2ccccc12)NC(=O)[C@H](Cc1c[nH]c2ccccc12)NC(=O)[C@@H](Cc1c[nH]c2ccccc12)NC(=O)[C@H](CCC(N)=O)NC(=O)[C@H](CCC(N)=O)NC(=O)[C@@H]1CCCN1C(=O)[C@H](CCCCNC(=O)OCc1ccccc1)NC(=O)[C@@H]1CCCN1C(=O)[C@H](CCCN=C(N)N)NC(=O)OCc1ccccc1)C(=O)O | -40 | -12 | < 2 | -49 | – | – | – | – | – | –
COC(=O)[C@@H](CCSC)NC(=O)[C@H](CC(C)C)NC(=O)[C@@H](Cc1c[nH]c2ccccc12)NC(=O)[C@H](Cc1c[nH]c2ccccc12)NC(=O)[C@@H](Cc1c[nH]c2ccccc12)NC(=O)[C@H](CCC(N)=O)NC(=O)[C@H](CCC(N)=O)NC(=O)[C@@H]1CCCN1C(=O)[C@H](CCCCN)NC(=O)[C@@H]1CCCN1C(=O)[C@@H](N)CCCN=C(N)N | – | 21 | – | -87 | 27 | -87 | -42 | -19% | – | Activity [5]: 8.1 dose ratio; Change in amplitude response [9]: 29%; Change in amplitude response [10]: -3%; Change in amplitude response [11]: 32%
COC(=O)[C@H](CCSC)NC(=O)[C@@H]1CCCN1C(=O)[C@H]1CCCN1C(=O)[C@H](Cc1ccccc1)NC(=O)[C@H](Cc1ccccc1)NC(=O)[C@H](CCC(N)=O)NC(=O)[C@H](CCC(N)=O)NC(=O)[C@@H]1CCCN1C(=O)[C@@H](CCCCNC(=O)OCc1ccccc1)NC(=O)[C@H]1CCCN1C(=O)[C@@H](CCCN=C(N)N)NC(=O)OCc1ccccc1 | – | – | 0 | – | 2 | -100 | -67 | 29% and 39% | – | Activity [13]: < 2 dose ratio; Activity [14]: 3 dose ratio
CSCC[C@@H](NC(=O)[C@H](CC(C)C)NC(=O)CNC(=O)[C@H](Cc1c[nH]c2ccccc12)NC(=O)[C@@H](Cc1c[nH]c2ccccc12)NC(=O)[C@H](CCC(N)=O)NC(=O)[C@H](CCC(N)=O)NC(=O)[C@@H]1CCCN1C(=O)[C@H](CCCCNC(=O)OCc1ccccc1)NC(=O)[C@@H]1CCCN1C(=O)[C@H](CCCN=C(N)N)NC(=O)OCc1ccccc1)C(=O)O | – | – | 0 | – | – | – | – | – | 18 | Activity [16]: 1.8 dose ratio; Activity [17]: 14.6 dose ratio; Activity [18]: 1.1 dose ratio
COC(=O)[C@@H](CCSC)NC(=O)[C@H](CC(C)C)NC(=O)CNC(=O)[C@@H](Cc1c[nH]c2ccccc12)NC(=O)[C@@H](Cc1c[nH]c2ccccc12)NC(=O)[C@H](CCC(N)=O)NC(=O)[C@H](CCC(N)=O)NC(=O)[C@@H]1CCCN1C(=O)[C@H](CCCCNC(=O)OCc1ccccc1)NC(=O)[C@@H]1CCCN1C(=O)[C@H](CCCN=C(N)N)NC(=O)OCc1ccccc1 (Cbz-RPK(Cbz)PQQ[dW][dW]GL[dM]-OMe) | -13 | – | 0 | -77 | 11 | -75 | – | 8.3% | 90 | Change in amplitude response [19]: -3%; Change in amplitude response [20]: -33%
CSCC[C@@H](NC(=O)[C@H](CC(C)C)NC(=O)[C@@H](Cc1c[nH]c2ccccc12)NC(=O)[C@H](Cc1c[nH]c2ccccc12)NC(=O)[C@@H](Cc1c[nH]c2ccccc12)NC(=O)[C@H](CCC(N)=O)NC(=O)[C@H](CCC(N)=O)NC(=O)[C@@H]1CCCN1C(=O)[C@H](CCCCN)NC(=O)[C@@H]1CCCN1C(=O)[C@@H](N)CCCN=C(N)N)C(=O)O | 7 | 30 | 0 | -55 | – | – | – | – | – | Activity [21]: 3.1 dose ratio; Activity [22]: 10.3 dose ratio; Activity [23]: 16.1 dose ratio; Activity [24]: 2 dose ratio
